Screening results as filed in PubChem BioAssay.
PRMT1 inh = PRMT1 methyltransferase inhibitors, primary screen, biochemical, fluorescence polarization. AID 652257, 2013. actives 1.3% (n = 370,000). inhibition, % at 2.79 µM. recombinant PRMT1, activity-based probe fluorescence polarization;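 active = inhibition above about 21% made by adding two undisclosed values, limit read from the data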
Target sequence (Q99873 whole entry, looked up): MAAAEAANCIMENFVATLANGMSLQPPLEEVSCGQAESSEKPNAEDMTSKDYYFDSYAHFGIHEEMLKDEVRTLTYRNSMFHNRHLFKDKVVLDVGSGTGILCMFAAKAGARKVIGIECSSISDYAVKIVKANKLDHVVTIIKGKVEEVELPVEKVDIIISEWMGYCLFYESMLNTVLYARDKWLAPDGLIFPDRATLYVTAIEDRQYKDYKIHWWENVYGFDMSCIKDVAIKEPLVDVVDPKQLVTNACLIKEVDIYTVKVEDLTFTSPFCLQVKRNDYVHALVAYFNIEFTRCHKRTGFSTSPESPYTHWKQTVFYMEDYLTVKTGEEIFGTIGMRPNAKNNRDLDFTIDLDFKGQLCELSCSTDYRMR
SIAE primary = human SIAE inhibitors, primary screen, biochemical, fluorescence polarization, FP-Rh probe, 1536-well HTS; Sialate O-acetylesterase (Homo sapiens), Q9HAT2; SIAE FP-Rh probe binding; actives 0.69% (n = 370,000); AID 1053197, 2014; inhibition, % at 9.66 µM;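 active = inhibition above a cutoff: mean of compounds within the control limits plus 3 SD of those, cut at about 17% in these data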
HTRA1 inhibitor = HTRA1 serine protease inhibitors, primary screen, biochemical, fluorescence polarization, HTS; Q92743; recombinant HTRA1, FP-rhodamine activity-based probe; inhibition, % at 5.96 µM; actives 0.5% (n = 340,000); in the data active = inhibition above about 36%
JMJD2C inh = inhibitors of GASC-1 histone demethylase, primary screen, biochemical, fluorescence, DELFIA europium; AID 2099, 2009; inhibition, % at 2.35 µM; actives 0.069% (n = 330,000); GST-JMJD2C(1-420) H3K9me3 demethylation;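 active = more than half of a compound's replicate wells show inhibition beyond 50%, single wells judged on their own value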;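 also: signal counts dimethyl H3K9 product captured on neutravidin plate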
mABHD4 FP = ABHD4 inhibitors, primary screen, biochemical, fluorescence polarization, mouse | (Lyso)-N-acylphosphatidylethanolamine lipase (Mus musculus), Q8VD66 | inhibition, % at 8.92 µM | actives 0.54% (n = 370,000) | purified mABHD4, FP-Rh probe fluorescence polarization;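 active = inhibition exceeding the mean over every tested compound plus 3 SD, cut at about 30% in these data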
Target sequence (Q8VD66 whole entry, looked up): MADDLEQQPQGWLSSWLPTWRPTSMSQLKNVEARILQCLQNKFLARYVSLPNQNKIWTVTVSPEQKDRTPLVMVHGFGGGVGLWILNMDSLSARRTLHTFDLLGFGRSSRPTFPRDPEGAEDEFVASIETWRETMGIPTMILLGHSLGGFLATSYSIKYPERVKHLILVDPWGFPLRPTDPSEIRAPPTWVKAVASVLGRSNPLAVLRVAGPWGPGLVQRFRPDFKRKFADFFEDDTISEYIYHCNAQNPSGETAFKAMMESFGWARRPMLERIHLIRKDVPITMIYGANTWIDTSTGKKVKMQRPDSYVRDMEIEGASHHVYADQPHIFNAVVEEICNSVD
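Assay system: mABHD4 protein; medium: HEPES pH 7.0, NaCl, Pluronic buffer; dosing: 8.92 µM, single dose; schedule: 45 min + 60 min at 25 °C; signal: FP readout, ex 525 nm / em 598 nm; read-out: normalized percent inhibition of probe labeling; repeats: single replicate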
Of the large screens only hits and unclear results are named; the others gave an inactive call. Rows were chosen to be rich in hits. Some 2.4% of all compounds tested hit in one or more screens of this group.

C[C@@H]1CCN(C2CC2)S(=O)(=O)c2ccc(N3CCC[C@H]3CO)cc2O1	none (no result: HTRA1 inhibitor, JMJD2C inh)
CCn1c(O)c(C=NCc2ccccc2)sc1=S	none
CC(=O)Oc1c(-c2ccc(Br)o2)oc2ccccc2c1=O	none
COC(=O)c1ccccc1NC1=C/C(=N\S(=O)(=O)c2ccc(C(=O)O)cc2)c2ccccc2C1=O	HTRA1 inhibitor 45 (no result: PRMT1 inh, SIAE primary, mABHD4 FP)
O=CN/C=C/c1cc(O)ccc1O	PRMT1 inh 48 (no result: JMJD2C inh)
CCC(C(N)=O)N1C(=O)C2C3CCC(C3)C2C1=O (stereo not drawn)	none (no result: JMJD2C inh)
COc1ccccc1N=Cc1c(C)c(C#N)c2[nH]c3ccccc3n2c1=O	JMJD2C inh 58
CN(Cc1ccccc1F)C(=O)C1CCC(CNS(=O)(=O)c2cccc3cccnc23)CC1 (stereo not drawn)	none (no result: HTRA1 inhibitor, JMJD2C inh)
COc1cc(NC(=S)N2CCCC(CO)C2)cc(OC)c1 (stereo not drawn)	PRMT1 inh 21
CC(C)c1c(C#N)c(N)nc(SCC(=O)c2cc3ccccc3oc2=O)c1C#N	none
CC1(C)c2ccccc2N(CC(N)=O)C12C=Cc1ccccc1O2 (stereo not drawn)	none
COc1ccccc1OC(=O)CCc1nc2ccccc2s1	PRMT1 inh 22
O=C(NCCc1ccccc1F)c1ccc2c(c1)ncn2C1CCCCC1	none (no result: HTRA1 inhibitor, JMJD2C inh)
S=c1[nH]nc(-c2ccccc2)n1/N=C/c1ccc(Cl)cc1	PRMT1 inh 22
S=c1[nH]nc(-c2ccc3ccccc3n2)n1-c1ccc2ncccc2c1	PRMT1 inh 21
O=C(COc1cccnc1[N+](=O)[O-])c1ccc(Cl)s1	PRMT1 inh 52
COc1ccc(O)c(/C=N/c2sc(C)c(C)c2C#N)c1	PRMT1 inh 24
Cc1ccc(CC(=O)NNC(=O)c2ccncc2)cc1C	PRMT1 inh 24
Cc1sc2ncn(CC(=O)NCc3ccco3)c(=O)c2c1-c1ccc(F)cc1	PRMT1 inh 24
CC(=O)C1=CCC(c2ccccc2)N(S(=O)(=O)c2ccccc2C)C1 (stereo not drawn)	none (no result: HTRA1 inhibitor, JMJD2C inh)
CC1=C2C3OC(=O)C(C)C3CCC2(C)C=C(Cl)C1=O (stereo not drawn)	none (no result: JMJD2C inh)
CC1C/C(=C/c2cccs2)C(=O)/C(=C/c2cccs2)C1 (stereo not drawn)	PRMT1 inh 22
CCN1CCN(C(=S)c2ccc(OCC(=O)Nc3ccc(OC)cc3)cc2)CC1	none
CN1CCc2c(sc3c2C(=O)NC(c2ccccn2)N3)C1 (stereo not drawn)	PRMT1 inh 27
O=S1(=O)N[C@H](Cc2ccccc2)COc2cc(F)ccc21	none (no result: HTRA1 inhibitor, JMJD2C inh)
CCCCCCCCN1C(=O)[C@H](CC(=O)N2CCCCC2)C[C@@]2(C(=O)OC)CC(C)(C)CC=C12	none (no result: HTRA1 inhibitor, JMJD2C inh)
O=S(=O)(c1ccc(N=C2NN=C(c3cc(F)ccc3F)CS2)cc1)N1CCOCC1	PRMT1 inh 55 (no result: HTRA1 inhibitor, JMJD2C inh)
CC1(C)Cc2c(c(=S)nc(-c3ccccc3)n2CCOCCO)CO1	PRMT1 inh 22
COP(=O)(O)C(Cc1ccccc1)NC(=O)OCc1ccccc1 (stereo not drawn)	none (no result: HTRA1 inhibitor, JMJD2C inh)
O=C(C[C@H]1C[C@H](C(=O)N2CCOCC2)[C@@]2(CCC3CCCC3)c3[nH]c4cc(-c5ccco5)ccc4c3CCN2C1=O)NCc1ccco1	PRMT1 inh 22 (no result: JMJD2C inh)
CCCCCCCCCCCC1=C(O)C(=O)C=C(O)C1=O	HTRA1 inhibitor 43 (no result: PRMT1 inh, SIAE primary, mABHD4 FP)
O=C(NC(Cc1ccccc1)C(=O)O)/C(=C\c1ccco1)NC(=O)c1ccccc1 (stereo not drawn)	none
COc1ccccc1Nc1nc(C)cs1	none
Nn1c(SCc2c(Cl)cccc2Cl)nnc1-c1n[nH]c2c1CCC2	none (no result: HTRA1 inhibitor, JMJD2C inh)
Oc1cc2c(cc1O)[C@@H](c1ccccc1)CNCC2	PRMT1 inh 23 (no result: JMJD2C inh)
N=c1c(C(=O)NC2CCCCC2)cc2c(=O)n3ccccc3nc2n1CCc1ccccc1	SIAE primary 92
COc1ccc(Cl)cc1NC(=O)CSc1nnc(Cc2ccc(C)cc2)c(=O)[nH]1	PRMT1 inh 24
COC(=O)[C@]1(C)N[C@H](CN(C)S(=O)(=O)c2ccc(C)cc2)[C@@H]2C(=O)N(Cc3ccccc3)C(=O)[C@@H]21	JMJD2C inh 62
Cc1ccccc1N=C1N=C(N)c2ccccc21	JMJD2C inh 60
CC(=O)/C=C/n1c(=S)oc2ccccc21	PRMT1 inh 23 (no result: HTRA1 inhibitor)
O=C1CC(=O)N(Cc2ccco2)C(=O)N1	PRMT1 inh 22, JMJD2C inh 52
O=c1cc(O)c2ccc(O)cc2o1	none
Cc1ccc(S(=O)(=O)C(C#N)c2nc3ccccc3nc2N2CCCC2)cc1 (stereo not drawn)	PRMT1 inh 58
Nc1ccc2cccc(O)c2c1	mABHD4 FP 48 (no result: JMJD2C inh)
COc1ccc(Cl)cc1Cn1c(C)c(C(=O)NCc2ccc3c(c2)OCCO3)sc1=O	none (no result: HTRA1 inhibitor, JMJD2C inh)
O=C1CC(N2CCC(c3nc4ccccc4s3)CC2)C(=O)N1Cc1ccccc1 (stereo not drawn)	PRMT1 inh 24
N#Cc1c(NC(NC(=O)c2ccco2)C(=O)c2ccccc2)sc2c1CCCC2 (stereo not drawn)	PRMT1 inh 23
CC(=O)Nc1nc(-c2ccc3c(c2)CC(C)N3C(=O)C2CC2)c(C)s1 (stereo not drawn)	none
Cc1ccc(CN2C(=O)c3ccccc3C2c2nnnn2-c2c(C)cccc2C)cc1 (stereo not drawn)	none (no result: HTRA1 inhibitor, JMJD2C inh)
COC(=O)c1cc(C)nc(Sc2ccccc2N)n1	PRMT1 inh 25 (no result: HTRA1 inhibitor)
O=C(COc1cccnc1[N+](=O)[O-])Nc1c(Cl)cccc1Cl	none
OCc1csc(=Nc2ccccc2)n1-c1ccccc1	JMJD2C inh 57
O=C(CSCCSCC(=O)c1ccco1)c1ccco1	none (no result: PRMT1 inh, SIAE primary, HTRA1 inhibitor, mABHD4 FP)
Cc1ccc(C)c(C(=O)COc2ccc(C)nc2[N+](=O)[O-])c1	PRMT1 inh 21
